Measured values as given in ChEMBL document CHEMBL1275259, “In vitro antituberculosis activities of ACH-702, a novel isothiazoloquinolone, against quinolone-susceptible and quinolone-resistant isolates” (Antimicrob Agents Chemother, 2010).
Values after ≈ are worked out from the molar mass of the structure shown.

Tests used:
[1] = molecular target: DNA gyrase subunit A (Mycobacterium tuberculosis, UniProt P9WG47, A90V); experiment: Inhibition of DNA supercoiling activitysof Mycobacterium tuberculosis DNA gyrase subunit A A90V mutant
[2] = molecular target: DNA gyrase subunit A (Mycobacterium tuberculosis, UniProt P9WG47, D94G); experiment: Inhibition of DNA supercoiling activity of Mycobacterium tuberculosis DNA gyrase subunit A D94G mutant
[3] = test system: Mycobacterium tuberculosis; experiment: Antimicrobial activity against streptomycin-resistant Mycobacterium tuberculosis isolate 8; type: functional
Procedure, shortened: (§1)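 Broth microdilution MIC in modified 7H10 broth (pH 6.6). Drugs dissolved in DMSO at 1 mg/ml, then serially diluted. Isolates grown 5 to 10 days at 37°C on a rotary shaker, diluted to 100 Klett units and frozen. Final inoculum about 6 × 10^4 CFU/ml (range 1.2 × 10^4 to 2.6 × 10^5). Duplicate wells, sealed, read after about 21 days at 37°C in ambient air.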

[4] = test system: Mycobacterium tuberculosis; experiment: Antimicrobial activity against multidrug-resistant Mycobacterium tuberculosis isolate 9; type: functional; procedure, shortened: as §1
[5] = test system: Mycobacterium tuberculosis; experiment: Antimicrobial activity against quinolone-resistant Mycobacterium tuberculosis isolate 10; type: functional; procedure, shortened: as §1
[6] = test system: Mycobacterium tuberculosis; experiment: Antimicrobial activity against quinolone-resistant Mycobacterium tuberculosis isolate 11; type: functional; procedure, shortened: as §1
[7] = test system: Mycobacterium tuberculosis; experiment: Antimicrobial activity against quinolone-resistant Mycobacterium tuberculosis isolate 12; type: functional; procedure, shortened: as §1
[8] = test system: Mycobacterium tuberculosis; experiment: Antimicrobial activity against isoniazid-resistant Mycobacterium tuberculosis isolate 15; type: functional; procedure, shortened: as §1
[9] = test system: Mycobacterium tuberculosis; experiment: Antimicrobial activity against extensively drug-resistant Mycobacterium tuberculosis isolate 16; type: functional; procedure, shortened: as §1
[10] = test system: Mycobacterium tuberculosis; experiment: Antimicrobial activity against extensively drug-resistant Mycobacterium tuberculosis isolate 17; type: functional; procedure, shortened: as §1
[11] = test system: Mycobacterium tuberculosis; experiment: Antimicrobial activity against extensively drug-resistant Mycobacterium tuberculosis isolate 18; type: functional; procedure, shortened: as §1
[12] = test system: Mycobacterium tuberculosis; experiment: Antimicrobial activity against multidrug-resistant Mycobacterium tuberculosis isolate 19; type: functional; procedure, shortened: as §1
[13] = test system: Mycobacterium tuberculosis; experiment: Antimicrobial activity against multidrug drug-resistant Mycobacterium tuberculosis isolate 20; type: functional; procedure, shortened: as §1

Row | Structure (SMILES) | IC50 [1] [µM] | IC50 [2] [µM] | MIC [3] [µg/mL] | MIC [4] [µg/mL] | MIC [5] [µg/mL] | MIC [6] [µg/mL] | MIC [7] [µg/mL] | MIC [8] [µg/mL] | MIC [9] [µg/mL] | MIC [10] [µg/mL] | MIC [11] [µg/mL] | MIC [12] [µg/mL] | MIC [13] [µg/mL]
1 | C[C@H]1COc2c(N3CCN(C)CC3)c(F)cc3c(=O)c(C(=O)O)cn1c23 [LEVOFLOXACIN] | > 300 | > 300 | – | – | – | – | – | – | – | – | – | – | –
2 | NNC(=O)c1ccncc1 [ISONIAZID] | – | – | 0.125 (≈ 0.911 µM) | 4 (≈ 29.2 µM) | 0.03 (≈ 0.219 µM) | 0.03 (≈ 0.219 µM) | 0.03 (≈ 0.219 µM) | > 8 | 1 (≈ 7.29 µM) | 1 (≈ 7.29 µM) | 2 (≈ 14.6 µM) | 2 (≈ 14.6 µM) | 2 (≈ 14.6 µM)
3 | CO[C@H]1/C=C/O[C@@]2(C)Oc3c(C)c(O)c4c(O)c(c(/C=N/N5CCN(C)CC5)c(O)c4c3C2=O)NC(=O)/C(C)=C\C=C\[C@H](C)[C@H](O)[C@@H](C)[C@@H](O)[C@@H](C)[C@H](OC(C)=O)[C@@H]1C [RIFAMPIN] | – | – | 0.008 (≈ 0.00972 µM) | 64 (≈ 77.8 µM) | 0.004 (≈ 0.00486 µM) | 0.03 (≈ 0.0365 µM) | 0.004 (≈ 0.00486 µM) | 0.002 (≈ 0.00243 µM) | 8 (≈ 9.72 µM) | 8 (≈ 9.72 µM) | 8 (≈ 9.72 µM) | 64 (≈ 77.8 µM) | 16 (≈ 19.4 µM)
4 | CN[C@@H]1[C@H](O[C@H]2[C@H](O[C@H]3[C@H](O)[C@@H](O)[C@H](N=C(N)N)[C@@H](O)[C@@H]3N=C(N)N)O[C@@H](C)[C@]2(O)C=O)O[C@@H](CO)[C@H](O)[C@H]1O [STREPTOMYCIN] | – | – | – | 32 (≈ 55 µM) | – | – | – | – | – | – | – | – | –
5 | COc1c(N2C[C@@H]3CCCN[C@@H]3C2)c(F)cc2c(=O)c(C(=O)O)cn(C3CC3)c12 [MOXIFLOXACIN] | – | – | 0.06 (≈ 0.149 µM) | 0.06 (≈ 0.149 µM) | > 8 | 4 (≈ 9.96 µM) | 8 (≈ 19.9 µM) | 0.06 (≈ 0.149 µM) | 1 (≈ 2.49 µM) | 2 (≈ 4.98 µM) | 1 (≈ 2.49 µM) | 0.03 (≈ 0.0747 µM) | 0.03 (≈ 0.0747 µM)
6 | COc1c(N2CCNC(C)C2)c(F)cc2c(=O)c(C(=O)O)cn(C3CC3)c12 (stereo unspecified) [GATIFLOXACIN] | 28 | 44 | – | – | – | – | – | – | – | – | – | – | –
7 | COc1c(N2CC[C@@H](C(C)(C)N)C2)c(F)cc2c(=O)c3c(=O)[nH]sc3n(C3CC3)c12 | 4.6 | 7.9 | 0.25 (≈ 0.578 µM) | 0.06 (≈ 0.139 µM) | 0.125 (≈ 0.289 µM) | 0.25 (≈ 0.578 µM) | 1 (≈ 2.31 µM) | 0.06 (≈ 0.139 µM) | 0.5 (≈ 1.16 µM) | 1 (≈ 2.31 µM) | 0.125 (≈ 0.289 µM) | 0.03 (≈ 0.0694 µM) | 0.03 (≈ 0.0694 µM)
